Reference: ChEMBL document CHEMBL1177654, “[d4U]-spacer-[HI-236] double-drug inhibitors of HIV-1 reverse-transcriptase” (Bioorg Med Chem, 2010)

Columns and labels:
[1] = target: Human immunodeficiency virus type 1 reverse transcriptase (Human immunodeficiency virus 1, UniProt Q72547); assay: Inhibition of HIV1 reverse transcriptase-mediated thymidine incorporation into D23/D36 primer-template preincubated for 15 mins by polyacrylamide gel-electrophoresis
How it was run: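 RT at 6 nM active sites (from pre-steady-state active-site titration) pre-incubated ≥15 min with 1 μM 5′-radiolabelled D23/D36 primer/template, then ≥15 min on ice with inhibitor (DMSO held constant, <2%; DMSO-only control). Reaction started with 5 μM dTTP plus 10 mM MgCl2 (final concentrations), 15 min at 37 °C, quenched with 0.3 M EDTA. Products resolved on 20% denaturing PAGE. IC50 taken from a hyperbolic fit of product versus inhibitor concentration.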

MT2 = assay: Cytotoxicity against human MT2 cells after 5 days by MTT assay; assay type: cell-based; details: mt2, 120 h
How it was run: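 Mock-infected MT-2 cells (1 × 10^5 cells/mL) grown 5 days in RPMI 1640 with 10% dFBS and kanamycin at varying compound concentrations, in triplicate. Viability read by MTT (5 h), then acidified isopropanol lysis and absorbance at 595 nm. Triplicate averages plotted against concentration; CC50 is the concentration reducing viable cells by 50%.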

[2] = system: Human immunodeficiency virus 1; assay: Antiviral activity against HIV1 3B infected in human MT-2 cells assessed as inhibition of viral-mediated cell death after 5 days by MTT assay; assay type: functional, organism-based; details: Human immunodeficiency virus 1, 3B, MT2, 120 h
How it was run: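 MT-2 cells at 1 × 10^5 cells/mL infected with wild-type HIV-IIIB at MOI 0.1, cultured 5 days in RPMI 1640 with 10% dFBS and kanamycin across varying compound concentrations in triplicate. MTT added for 5 h, cells lysed with acidified isopropanol, absorbance read at 595 nm. Triplicate averages plotted as dose-response curves; EC50 is the concentration inhibiting viral-mediated cell death by 50%.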

COc1ccc(OCCOCC#Cc2cn([C@H]3C=C[C@@H](CO)O3)c(=O)[nH]c2=O)c(CCNC(=S)Nc2ccc(Br)cn2)c1
IC50 [1]: 575 nM
CC50 (MT2): 38000 nM
EC50 [2]: 1300 nM

COc1ccc(OCCOCCOCC#Cc2cn([C@H]3C=C[C@@H](CO)O3)c(=O)[nH]c2=O)c(CCNC(=S)Nc2ccc(Br)cn2)c1
IC50 [1]: 850 nM
CC50 (MT2): 43000 nM
EC50 [2]: 1900 nM

COc1ccc(OCCOCCOCCOCCOCC#Cc2cn([C@H]3C=C[C@@H](CO)O3)c(=O)[nH]c2=O)c(CCNC(=S)Nc2ccc(Br)cn2)c1
IC50 [1]: 1400 nM
CC50 (MT2): 18000 nM
EC50 [2]: 3100 nM

COC(=O)[C@H](C)NP(=O)(OC[C@@H]1C=C[C@H](n2cc(C#CCOCCOCCOCCOCCOc3ccc(OC)cc3CCNC(=S)Nc3ccc(Br)cn3)c(=O)[nH]c2=O)O1)Oc1ccc(C)cc1 (stereo not given in full)
IC50 [1]: 2300 nM
CC50 (MT2): 11000 nM
EC50 [2]: 2900 nM

COc1ccc(OCCC#Cc2cn([C@H]3C=C[C@@H](CO)O3)c(=O)[nH]c2=O)c(CCNC(=S)Nc2ccc(Br)cn2)c1
IC50 [1]: 61 nM
CC50 (MT2): 17000 nM
EC50 [2]: 250 nM

COc1ccc(OC)c(CCNC(=S)Nc2ccc(Br)cn2)c1
IC50 [1]: 38 nM
CC50 (MT2): > 1000 nM

Cc1cn([C@H]2C=C[C@@H](CO)O2)c(=O)[nH]c1=O [STAVUDINE]
IC50 [1]: 9600 nM
CC50 (MT2): > 100000 nM
EC50 [2]: 2300 nM
